Source: ChEMBL document CHEMBL1153631, “On the role of topoisomerase I in mediating the cytotoxicity of 9-aminoacridine-based anticancer agents” (Bioorg Med Chem Lett, 2009)
The source made the active and inactive calls. The rule behind the calls is not given here.

Assays:
DU-145 = assay: Cytotoxic activity against human DU145 cells after 48 hrs by fluorescent resazurin dye assay; format: functional, cell-based; settings: DU-145, 48 h
[1] = Cytotoxic activity against human OCL3 cells after 48 hrs by fluorescent resazurin dye assay; format: functional, cell-based; settings: OCL3, 48 h
[2] = target: T1, DNA topoisomerase 1 (Homo sapiens) (UniProt P11387); assay: Induction of covalent topoisomerase 1-DNA adduct stabilization in human MIA PaCa cells at 20 uM after 1 hr by ICE assay; format: cell-based; settings: 100 uM, in the assay text read “100 uM” for “20 uM”
T1 sequence (whole entry): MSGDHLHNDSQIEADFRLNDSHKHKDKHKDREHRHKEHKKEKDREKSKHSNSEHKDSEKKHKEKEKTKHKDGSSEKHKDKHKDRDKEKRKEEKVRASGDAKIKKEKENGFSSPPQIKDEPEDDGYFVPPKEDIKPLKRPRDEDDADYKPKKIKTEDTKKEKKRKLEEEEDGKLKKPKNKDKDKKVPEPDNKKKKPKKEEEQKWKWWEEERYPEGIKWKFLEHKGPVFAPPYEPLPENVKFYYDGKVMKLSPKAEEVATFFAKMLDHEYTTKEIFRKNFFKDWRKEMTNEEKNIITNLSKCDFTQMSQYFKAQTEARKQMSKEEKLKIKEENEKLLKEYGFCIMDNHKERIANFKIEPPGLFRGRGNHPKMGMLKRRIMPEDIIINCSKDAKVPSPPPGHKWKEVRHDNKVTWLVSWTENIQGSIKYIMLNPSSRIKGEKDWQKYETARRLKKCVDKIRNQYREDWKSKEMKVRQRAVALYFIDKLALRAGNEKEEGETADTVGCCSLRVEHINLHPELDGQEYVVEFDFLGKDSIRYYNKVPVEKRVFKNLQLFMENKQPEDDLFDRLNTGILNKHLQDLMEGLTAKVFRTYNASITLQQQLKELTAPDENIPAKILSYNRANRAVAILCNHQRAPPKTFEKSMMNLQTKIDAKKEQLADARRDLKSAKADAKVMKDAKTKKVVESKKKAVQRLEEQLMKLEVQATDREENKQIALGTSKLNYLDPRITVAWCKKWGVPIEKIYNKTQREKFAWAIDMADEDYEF
Method in brief: (§1)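 MiaPACA cells exposed to 20 or 100 μM agent for 1 h at 37 °C (vehicle 0.1% DMSO), then lysed with sarkosyl for the ICE bioassay. CsCl-purified DNA-positive gradient fractions were immunoblotted for topoisomerase I. Four independent experiments.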

[3] = Cytotoxic activity against mouse Hepa-1c1c7 cells after 48 hrs by fluorescent resazurin dye assay; format: functional, cell-based; settings: Hepa-1c1c7, 48 h
MCF7 = assay: Cytotoxic activity against human MCF7 cells after 48 hrs by fluorescent resazurin dye assay; format: functional, cell-based; settings: MCF7, 48 h
[4] = target: T1, DNA topoisomerase 1 (Homo sapiens); assay: Inhibition of human topoisomerase 1-mediated relaxation of supercoiled plasmid O6#7 DNA at 100 uM after 30 mins by gel electrophoresis
Method in brief: (§2)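 Supercoiled plasmid incubated with 2 units topoisomerase I and test agent at 8 μM or at a final 50 or 100 μM. A no-enzyme lane was included. Supercoiled and relaxed DNA bands were resolved on a gel. Four experiments.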

NCI-H460 = assay: Cytotoxic activity against human H460 cells after 48 hrs by fluorescent resazurin dye assay; format: functional, cell-based; settings: NCI-H460, 48 h
SK-MEL = assay: Cytotoxic activity against human SK-MEL cells after 48 hrs by fluorescent resazurin dye assay; format: functional, cell-based
[5] = Cytotoxic activity against human SU-8686 cells after 48 hrs by fluorescent resazurin dye assay; format: functional, cell-based; settings: SU.86.86, 48 h
HCT-116 = assay: Cytotoxic activity against human HCT116 cells after 48 hrs by fluorescent resazurin dye assay; format: functional, cell-based; settings: HCT-116, 48 h
REH = assay: Cytotoxic activity against human REH cells after 48 hrs by fluorescent resazurin dye assay; format: functional, cell-based
[6] = target: T1, DNA topoisomerase 1 (Homo sapiens); assay: Inhibition of human topoisomerase 1-mediated relaxation of supercoiled plasmid O6#7 DNA at 8 uM after 30 mins by gel electrophoresis; method in brief: as §2
HeLa = assay: Cytotoxicity against human HeLa cells at 10 to 40 uM by coomassie blue assay in presence of topoisomerase 1-directed siRNA
[7] = target: T1, DNA topoisomerase 1 (Homo sapiens); assay: Induction of covalent topoisomerase 1-DNA adduct stabilization in human MIA PaCa cells at 100 uM after 1 hr by ICE assay; format: cell-based; method in brief: as §1
[8] = target: T1, DNA topoisomerase 1 (Homo sapiens); assay: Induction of covalent human topoisomerase 1-plasmid O6#7 DNA adduct stabilization assessed as appearance of nicked plasmid at 100 uM by agarose gel electrophoresis
Method in brief: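 Supercoiled plasmid aliquots incubated 30 min at 37 °C with nuclear extract containing 50 units topoisomerase I and test agent at 1.6 μM or 100 μM; the DNA products were then examined.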

| SMILES | EC50 (DU-145) | EC50 [1] | Activity [2] | EC50 [3] | EC50 (MCF7) | Activity [4] | EC50 (NCI-H460) | EC50 (SK-MEL) | EC50 [5] | EC50 (HCT-116) | EC50 (REH) | Activity [6] | Activity (HeLa) | Activity [7] | Activity [8] |
| --- | --- | --- | --- | --- | --- | --- | --- | --- | --- | --- | --- | --- | --- | --- | --- |
| CN1CCN(C(=O)c2cccc3c(NCCc4c[nH]c5ccccc45)c4ccccc4nc23)CC1 | 37.2 µM | 39.8 µM | Active | 55.9 µM | 37.2 µM | inactive | 16 µM | 16.7 µM | 6.8 µM | 29 µM | 19.7 µM | – | – | – | – |
| CCN(CC)C(=O)c1ccc2c(NCCc3c[nH]c4ccccc34)c3ccccc3nc2c1 | 11.9 µM | 18.3 µM | Active | 11.2 µM | 13.5 µM | inactive | 18.8 µM | 16 µM | 16.2 µM | 11.2 µM | 15.5 µM | – | – | – | – |
| CN1CCN(C(=O)c2ccc3c(NCCc4c[nH]c5ccccc45)c4ccccc4nc3c2)CC1 | 16.6 µM | 15.3 µM | – | 24.8 µM | 19.2 µM | inactive | 31.8 µM | 5.3 µM | 16.3 µM | 27.6 µM | 4.1 µM | – | – | – | – |
| COc1ccc2c(c1)-c1nn(CCCN(C)C)c3ccc([N+](=O)[O-])c(c13)N2 | – | – | – | – | – | – | – | – | – | – | – | Active | – | – | – |
| CC[C@@]1(O)C(=O)OCc2c1cc1n(c2=O)Cc2cc3ccccc3nc2-1 | – | – | – | – | – | – | – | – | – | – | – | – | inactive | – | – |
| CN1CCN(C(=O)c2ccc3c(NC4CCN(Cc5ccccc5)CC4)c4ccccc4nc3c2)CC1 | 32.4 µM | 20.3 µM | – | 26.9 µM | 25.7 µM | inactive | 38.5 µM | 14.6 µM | 21.2 µM | 29.2 µM | 21 µM | – | Active | Active | Active |
